# Assay results from ChEMBL document CHEMBL1153702, “Synthesis and cytotoxic activity of 2-methylimidazo[1,2-a]pyridine- and quinoline-substituted 2-aminopyrimidine derivatives” (Eur J Med Chem, 2010).
# Activity calls are given as the source filed them. The calls are words filed in the database; no cut-off is given here.
# Tests used:
# MCF7 [1] = experiment: Cytotoxicity against human MCF7 cells after 48 hrs by SRB assay; assay type: functional, cell-based; settings: MCF7, 48 h
# In short: (§1)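 SRB protein-staining assay: 5–10 × 10^3 cells/well in RPMI-1640/10% FCS, allowed 24 h to attach, then 48 h with compound dissolved from DMSO stock; TCA fixation, 0.4% SRB staining, Tris-solubilized dye read at 515 nm. IC50 from dose-response curve by non-linear regression; mean ± SD of three independent experiments.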
# MCF7 [2] = experiment: Cell cycle arrest in human MCF7 cells assessed as accumulation at G2/M phase after 24 hrs by flow cytometry; assay type: functional
# PC-3 = experiment: Cytotoxicity against human PC3 cells at 50 uM after 48 hrs by SRB assay; assay type: functional; settings: PC-3, 48 h
# In short: (§2)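 Cells in RPMI-1640 with 10% FCS at 37 °C, 5% CO2; 5–10 × 10^3 cells/well seeded 24 h, then exposed 48 h to 50 μM compound (DMSO stock; 5-fluorouracil at same concentration as positive control). TCA-fixed at 4 °C 1 h, stained with 0.4% SRB, dye solubilized in 10 mM Tris base, OD 515 nm; % growth inhibition, mean of three experiments in triplicate.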
# K562 = experiment: Cytotoxicity against human K562 cells at 50 uM after 48 hrs by SRB assay; assay type: functional; settings: for inhibition at 50 µM: K562, 48 h; in short: as §2
# HCT-15 = experiment: Cytotoxicity against human HCT15 cells at 50 uM after 48 hrs by SRB assay; assay type: functional; settings: for inhibition at 50 µM: HCT-15, 48 h; in short: as §2
# SK-LU-1 [3] = experiment: Induction of apoptosis in human SK-LU-1 cells assessed as necrotic cells after 48 hrs using annexin-V-FITC/propidium iodide staining by flow cytometry; assay type: functional, cell-based
# In short: (§3)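 2.5 × 10^5 cells per well attached 24 h, then treated 48 h with compound or DMSO vehicle at the highest concentration used. Adherent plus floating cells washed in PBS, resuspended in annexin-binding buffer, stained with annexin V-FITC and propidium iodide 10 min in the dark at room temperature; 10,000 events analysed by flow cytometry, quadrants scoring apoptotic versus late apoptotic/necrotic cells.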
# SK-LU-1 [4] = experiment: Cytotoxicity against human SK-LU-1 cells at 50 uM after 48 hrs by SRB assay; assay type: functional; settings: SK-LU-1, 48 h; in short: as §2
# MCF7 [5] = experiment: Cytotoxicity against human MCF7 cells at 50 uM after 48 hrs by SRB assay; assay type: functional; settings: MCF7, 48 h; in short: as §2
# [6] = target: Cyclin-dependent kinase 1/cyclin B1 (Homo sapiens) (UniProt P06493+P14635); settings: at 7 µM
# Chain of Cyclin-dependent kinase 1/cyclin B1 (Homo sapiens) (P06493 whole entry, looked up): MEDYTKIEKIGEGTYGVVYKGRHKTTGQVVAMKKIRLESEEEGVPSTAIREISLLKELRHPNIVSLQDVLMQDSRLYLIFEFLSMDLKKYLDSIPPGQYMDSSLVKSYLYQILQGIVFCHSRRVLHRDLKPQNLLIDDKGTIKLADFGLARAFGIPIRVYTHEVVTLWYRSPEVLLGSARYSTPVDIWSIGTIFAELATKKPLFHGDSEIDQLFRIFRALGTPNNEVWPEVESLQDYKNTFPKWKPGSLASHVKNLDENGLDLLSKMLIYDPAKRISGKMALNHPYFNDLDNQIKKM
# Chain of Cyclin-dependent kinase 1/cyclin B1 (Homo sapiens) (P14635 whole entry, looked up): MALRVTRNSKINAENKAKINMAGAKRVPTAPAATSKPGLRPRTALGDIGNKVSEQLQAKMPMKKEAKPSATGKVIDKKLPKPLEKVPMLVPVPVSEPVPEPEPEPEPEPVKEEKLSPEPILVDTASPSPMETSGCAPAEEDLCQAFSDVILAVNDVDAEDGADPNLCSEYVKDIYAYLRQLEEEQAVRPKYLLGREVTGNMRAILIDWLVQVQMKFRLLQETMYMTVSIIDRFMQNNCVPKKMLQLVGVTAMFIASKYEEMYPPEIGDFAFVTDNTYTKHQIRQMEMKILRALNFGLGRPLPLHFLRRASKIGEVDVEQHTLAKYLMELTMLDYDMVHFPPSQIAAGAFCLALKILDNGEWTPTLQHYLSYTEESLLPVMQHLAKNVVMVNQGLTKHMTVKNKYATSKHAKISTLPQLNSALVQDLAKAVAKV
# SK-LU-1 [7] = experiment: Cell cycle arrest in human SK-LU-1 cells assessed as accumulation at G1 phase after 24 hrs by flow cytometry; assay type: functional
# SK-LU-1 [8] = experiment: Cytotoxicity against human SK-LU-1 cells after 48 hrs by SRB assay; assay type: functional, cell-based; settings: SK-LU-1, 48 h; in short: as §1
# U-251 = experiment: Cytotoxicity against human U251 cells at 50 uM after 48 hrs by SRB assay; assay type: functional; settings: U-251, 48 h; in short: as §2
# SK-LU-1 [9] = experiment: Cell cycle arrest in human SK-LU-1 cells assessed as accumulation at G2/M phase after 24 hrs by flow cytometry; assay type: functional
# MCF7 [10] = experiment: Cell cycle arrest in human MCF7 cells assessed as accumulation at S phase after 24 hrs by flow cytometry; assay type: functional
# SK-LU-1 [11] = experiment: Cell cycle arrest in human SK-LU-1 cells assessed as accumulation at S phase after 24 hrs by flow cytometry; assay type: functional
# MCF7 [12] = experiment: Cell cycle arrest in human MCF7 cells assessed as accumulation at G1 phase after 24 hrs by flow cytometry; assay type: functional
# SK-LU-1 [13] = experiment: Induction of apoptosis in human SK-LU-1 cells assessed as apoptotic cells after 48 hrs using annexin-V-FITC/propidium iodide staining by flow cytometry; assay type: functional, cell-based; in short: as §3
Compound,IC50 (MCF7 [1]) [µM],Activity (MCF7 [2]) [%],inhibition at 50 µM (PC-3) [%],inhibition at 50 µM (K562) [%],inhibition at 50 µM (HCT-15) [%],Activity (SK-LU-1 [3]),inhibition at 50 µM (SK-LU-1 [4]) [%],inhibition at 50 µM (MCF7 [5]) [%],inhibition [6] [%],Activity (SK-LU-1 [7]) [%],IC50 (SK-LU-1 [8]) [µM],inhibition at 50 µM (U-251) [%],Activity (SK-LU-1 [9]) [%],Activity (MCF7 [10]) [%],Activity (SK-LU-1 [11]) [%],Activity (MCF7 [12]) [%],Activity (SK-LU-1 [13]),inhibition (HCT-15),inhibition (K562)
Cc1nc2ccccn2c1-c1ccnc(Nc2ccc(C=O)s2)n1,4.27,22.2,49.5,88.1,85.4,inactive,100,75.9,52,42.5,1.54,57.8,48,15.7,13.9,54.5,Active,–,–
Nc1nccc(-c2ccnc3ccccc23)n1,40.2,–,77.4,9.4,–,–,78.2,100,–,–,> 50,100,–,–,–,–,–,inactive,–
Cn1cnc2c(NCc3ccccc3)nc(NCCO)nc21 [OLOMOUCINE],–,23.2,–,–,–,–,–,–,–,44.2,–,–,31.8,15.1,19.7,60.6,–,–,–
FC(F)(F)c1ccc(Nc2nccc(-c3c(C(F)(F)F)nc4ccccn34)n2)cc1,0.29,–,92,94.2,94.4,–,95,100,–,–,0.745,100,–,–,–,–,–,–,–
Cc1nc2ccccn2c1-c1ccnc(Nc2ccc(C(F)(F)F)cc2)n1,0.066,–,64.5,84.8,88.6,–,100,83.4,60,–,0.034,85.6,–,–,–,–,–,–,–
FC(F)(F)c1ccc(Nc2nccc(-c3ccnc4ccccc34)n2)cc1,1.65,–,87.3,–,100,–,100,100,–,–,1.72,91.8,–,–,–,–,–,–,inactive
FC(F)(F)c1ccc(Nc2nccc(-c3cnc4ccccc4c3)n2)cc1,> 50,–,22.9,–,24,–,35.4,80.9,–,–,–,49.8,–,–,–,–,–,–,inactive
Nc1nccc(-c2c(C(F)(F)F)nc3ccccn23)n1,53.7,–,74,56.3,–,–,71,100,–,–,56.5,92.2,–,–,–,–,–,–,–
Cc1ccc(Nc2nccc(-c3c(C)nc4ccccn34)n2)cc1,0.059,14.7,94.2,89.4,95.2,inactive,100,88.5,59,4.7,0.0197,100,77.5,25.3,20.9,60.8,Active,–,–
Cc1ccc(Nc2nccc(-c3cnc4ccccc4c3)n2)cc1,50,–,59.5,–,30.3,–,46.3,100,73,–,–,87.7,–,–,–,–,–,–,inactive
Nc1nccc(-c2cnc3ccccc3c2)n1,> 50,–,31.9,–,–,–,59.3,100,–,–,> 50,38.5,–,–,–,–,–,inactive,inactive
O=c1[nH]cc(F)c(=O)[nH]1 [FLUOROURACIL],–,–,45.4,73.7,71.3,–,70.5,65.1,–,–,–,64.2,–,–,–,–,–,–,–
Cc1ccc(Nc2nccc(-c3ccnc4ccccc34)n2)cc1,0.6,64.7,100,50.9,100,inactive,100,100,75,8.1,1.4,100,74,15.1,22,18.7,Active,–,–
Cc1ccc(Nc2nccc(-c3c(C(F)(F)F)nc4ccccn34)n2)cc1,0.044,–,100,100,100,inactive,100,100,–,–,0.175,100,–,–,–,–,Active,–,–
